Legend:
Thiol reactivity assay = assay type: physicochemical; conditions: compared with 2; reactivity varied by an order of magnitude
PC3 = experiment: 2D growth over time viability; assay type: cell-based; conditions: up to 8 days
In short: (§1)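 Cells seeded at 500 per well (PATU-8988T: 100 per well) and dosed with test compound or DMSO the next day. Kept at 37 °C, 5% CO2, with medium and compound renewed every 48 h. One plate per time point (days 0, 2, 4, 6, 8); the day 0 plate was read before dosing. Viability measured by CellTiter-Glo luminescence.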

GST-Pin1 [1] = biological target: T1, GST-Pin1 (Homo sapiens, UniProt Q13526); experiment: Chymotrypsin-coupled PPIase activity assay; assay type: biochemical; conditions: read-out: apparent Ki (PPIase assay); measured at 12 h
T1 sequence (Q13526 whole entry): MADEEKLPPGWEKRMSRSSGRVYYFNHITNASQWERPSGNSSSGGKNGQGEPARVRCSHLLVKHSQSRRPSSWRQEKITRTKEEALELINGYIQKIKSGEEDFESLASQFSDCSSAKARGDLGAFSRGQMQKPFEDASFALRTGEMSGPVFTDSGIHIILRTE
In short: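 GST-Pin1 (50 nM) preincubated with test compound for 12 h at 4 °C in 35 mM HEPES pH 7.8, 0.2 mM DTT, 0.1 mg ml-1 BSA. Chymotrypsin (final 6 mg ml-1) was added just before starting, followed by Suc-Ala-pSer-Pro-Phe-pNA substrate.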

MDA-MB-468 = experiment: 2D growth over time viability; assay type: cell-based; conditions: up to 8 days, 2.5 μM
In short: as §1

[2] = tested on: transplanted neuroblastoma cells in zebrafish embryos; experiment: Zebrafish neuroblastoma allograft transplant model; assay type: in vivo; conditions: 100 μM in fish water, 5 days
In short: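 Neuroblastoma cells obtained by dicing 4-month-old Tg(dβh:MYCN;dβh:EGFP) fish in PBS and transplanted into embryos. Live fish imaged under identical conditions. Tumour burden quantified as the area of EGFP-fluorescent tumour mass.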

Pin1 [3] = experiment: In vivo Pin1 engagement, spleen competition pulldown; set-up: species or system mice; conditions: 20 mg kg^–1 oral gavage, three doses over 2 days
In short: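 Mice dosed by oral gavage with vehicle or 10 or 20 mg kg-1, three doses over two consecutive days. Spleens harvested 4 h after the last dose, ground and lysed in HEPES pH 7.4/NaCl/glycerol/TCEP/NP-40 buffer with protease inhibitors. Lysate clarified and normalized by BCA to 2.5 µg µl-1. Competition pulldown run with a desthiobiotin-tagged probe analogue.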

GST-Pin1 [4] = biological target: T1, GST-Pin1; experiment: Competitive fluorescence polarization; assay type: binding
In short: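 GST-Pin1 (250 nM) preincubated 14 h at 4 °C with compound and 5 nM N-terminal fluorescein-labelled peptide probe (Bth-D-pThr-Pip-Nal). Buffer: 10 mM HEPES, 10 mM NaCl, 1% glycerol pH 7.4, 10 µg ml-1 BSA, 0.01% Tween-20, 1 mM DTT. Ki calculated from probe concentration, 85% probe bound and Pin1 concentration. Kinact from dose- and time-dependent runs. n = 3 samples ± s.e.m.; 2 experiments.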

IMR90 lung fibroblast = IMR90 lung fibroblast viability; assay type: cell-based; conditions: IMR90 lung fibroblasts
Pin1 [5] = experiment: Live cell competition pulldown; assay type: cell-based
In short: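 2.5 million cells per 10-cm plate, dosed next day with DMSO or test compound (5 h, or as indicated). Cells washed in cold PBS, scraped and lysed in HEPES pH 7.4/NP-40 buffer with TCEP. Lysate (500 µg) incubated with desthiobiotin probe (1 µM, 1 h, 4 °C), then streptavidin agarose (1.5 h, 4 °C). Pin1 pulldown detected by immunoblot.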

[6] = tested on: radioresistant HeLa cells; experiment: Radiosensitization AlamarBlue viability assay; assay type: cell-based; conditions: 7.5 Gy IR
In short: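 HeLa cells seeded at 200 per well. Treated with compound 16 h later, then given 7.5 Gy X-ray 1 h after treatment. AlamarBlue (10% final) added 3 days post-irradiation. Absorbance read at 570 nm, 600 nm reference, 4 days post-irradiation. Background taken from cell-free wells; % survival set against DMSO-treated, nonirradiated controls.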

Pin1 Cys113 = experiment: rdTOP-ABPP chemoproteomic cysteine profiling; assay type: cell-based; conditions: MDA-MB-231 cells, 5 μM, 2 h
In short: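 MDA-MB-231 cells at 70% confluence treated 2 h with DMSO or 5 µM compound in serum-free medium. Lysed by sonication in PBS/0.1% Triton X-100; spun 100,000g, 30 min. Proteome (2 mg ml-1) labelled with 100 µM iodoacetamide-alkyne, 1 h RT. Clicked 1 h to biotin-acid-N3 (CuSO4/TBTA/TCEP). LC-MS/MS with cysteine modification +322.23688 Da; light/heavy ratios quantified.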

PATU-8988T cells = experiment: Cell cycle analysis; assay type: cell-based; conditions: 2.5 μM, 4 days
In short: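 PATU-8988T cells treated 4 days with DMSO (0.1%), test compound or a non-covalent analogue (each 2.5 µM), with medium replaced on day 3; run in triplicate or more. Pulsed with 10 µM BrdU for 1 h, then fixed in 70% ethanol and denatured in 2 M HCl/0.5% Triton X-100 (30 min, RT). Neutralised with 0.1 M Na2B4O7 pH 8.5 and stained overnight at 4 °C with anti-BrdU-FITC. Counterstained with propidium iodide plus RNase A (each 50 µg ml-1) and analysed by FACS.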

PATU-8988T Pin1 KO cells = experiment: 2D growth over time viability; assay type: cell-based; conditions: 1 μM, up to 8 days
In short: as §1

[7] = tested on: PINN1, the worm Pin1 homolog; conditions: cited from earlier work
[8] = tested on: 275 human cancer cell lines; experiment: PRISM cancer cell viability screening; assay type: cell-based; conditions: 5-day treatment, 275 cell lines
In short: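 Pooled, 24-nucleotide-barcoded cancer cell lines (275 in total) exposed to test compound for 5 days. Eight-point curve in fourfold dilutions from a top concentration of 20 µM.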

Kuramochi = experiment: 2D growth over time viability; assay type: cell-based; conditions: up to 8 days
In short: as §1

[9] = Acute toxicity model in mice; assay type: in vivo; conditions: daily 10, 20 or 40 mg kg^–1 IP for 2 weeks
In short: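 Mice, 3 per arm, 14 days: vehicle; 10 mg kg-1 once daily; 20 mg kg-1 every other day; 40 mg kg-1 once daily; 40 mg kg-1 every other day. Given by IP injection in 5% N-methylpyrrolidone, 5% solutol, 20% DMSO. Adverse effects and weight recorded; postmortem examination.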

NBL-S = experiment: 2D growth over time viability; assay type: cell-based; conditions: 2.5 μM after 8 days
In short: as §1

[10] = dose- and time-dependent FP assay

SMILES: CC(C)(C)CN(C(=O)CCl)C1CCS(=O)(=O)C1 (stereo not drawn) [Sulfopin]
- thiol reactivity (Thiol reactivity assay): dramatically less reactive
- antiproliferative effect (growth over time) (PC3): only slight effects
- Ki (GST-Pin1 [1]): 211 nM
- antiproliferative effect (growth over time) (MDA-MB-468): most pronounced sensitivity
- eGFP-labeled tumor mass size [2]: decreased in size
- in vivo Pin1 engagement in spleen (Pin1 [3]): Effective Pin1 engagement was observed in three out of three mice
- Kinact (GST-Pin1 [4]; [10]): 0.03 min⁻¹
- second-order rate constant (Kinact/Ki) (GST-Pin1 [4]; [10]): 84 M⁻¹ s⁻¹
- Ki (GST-Pin1 [4]; read-out: apparent Ki (FP assay), after 14 h incubation): 17 nM
- no toxicity up to (IMR90 viability) (IMR90 lung fibroblast): > 25 µM
- time to complete Pin1 engagement (Pin1 [5]; 1-μM treatment, PATU-8988T cells): ≤ 4 h
- concentration fully engaging Pin1 (Pin1 [5]; HCT116 cells, 5 h): 0.5 µM
- concentration of maximal Pin1 engagement (Pin1 [5]; PATU-8988T and HCT116 cells, 5 h): 0.5 to 1 µM
- concentration fully engaging Pin1 (Pin1 [5]; PATU-8988T cells, 5 h): 1 µM
- Pin1 engagement after 72 h (Pin1 [5]; PATU-8988T or HCT116 cells, 72 h): > 50%
- resensitization to irradiation [6]: significantly resensitized them to irradiation in a dose-dependent manner
- competition ratio R, Pin1 Cys113 (Pin1 Cys113): 15
- competition ratio R, all other identified cysteines (Pin1 Cys113; 2,134 peptides): < 2.5
- cells in G1 phase (PATU-8988T cells): increased the number of cells found in G1 phase
- cells in S phase (PATU-8988T cells): reduced the percentage of cells in S phase
- effect on cellular viability (PATU-8988T Pin1 KO cells): no significant effect on viability
- inhibition of PINN1 in Caenorhabditis elegans [7]: inhibited PINN1
- antiproliferative activity (PRISM) [8]: limited to no antiproliferative activity
- number of cell lines with EC50 <3 μM [8]: nine
- antiproliferative effect (growth over time) (Kuramochi): only slight effects
- adverse effects, weight loss [9]: No adverse effects or weight loss were recorded
- antiproliferative effect (growth over time) (NBL-S): significant viability effects

Reference: article PMC9119696 (Nature chemical biology, 2021)
